Values after ≈ are worked out from the molar mass of the structure shown.
Experiments:
Staphylococcus aureus [1] = assay: Antibacterial activity against Staphylococcus aureus; assay type: functional
Proteus mirabilis = assay: In vitro for antibacterial activity against Proteus mirabilis; assay type: functional
In short: (§1)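 MIC by serial 2-fold broth dilution in nutrient broth with an inoculum of 10^6 CFU/mL. Compound range was 0.0005–250 μg/mL. Plates were incubated 18 h at 37 °C. MIC was taken as the lowest concentration preventing visible growth.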

Enterococcus faecalis = assay: In vitro for antibacterial activity against Enterococcus faecalis; assay type: functional; in short: as §1
Morganella morganii = assay: In vitro for antibacterial activity against Morganella morganii; assay type: functional; in short: as §1
Streptococcus pneumoniae [2] = assay: Antibacterial activity against Streptococcus pneumoniae; assay type: functional
Streptococcus pneumoniae [3] = assay: animal or person; assay type: functional; conditions: in Mus musculus, po, read-out: PD50
Escherichia coli [4] = assay: Compound was tested for […] against Escherichia coli A 15119 after oral administration of drug in mice; assay type: functional; conditions: read-out: PD50
In short: (§2)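 Mouse protection test against systemic infection. Compound was dissolved in sterile water and given orally to female OF1-strain Swiss mice weighing 18–25 g, with five mice per group.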

Enterobacter cloacae = assay: In vitro for antibacterial activity against Enterobacter cloacae; assay type: functional
Escherichia coli [5] = assay: In vitro for antibacterial activity against Escherichia coli; assay type: functional; in short: as §1
[6] = Solubility was measured at PH - 7.2 buffer
Serratia marcescens = assay: In vitro for antibacterial activity against Serratia marcescens; assay type: functional; in short: as §1
Klebsiella pneumoniae = assay: In vitro for antibacterial activity against Klebsiella pneumoniae; assay type: functional; in short: as §1
Staphylococcus aureus [7] = assay: animal or person; assay type: functional; conditions: in Mus musculus, po, read-out: PD50
[8] = Lethal dose was determined in OF1-strain female Swiss mice after intra venous administration of the drug; conditions: mouse, in vivo, iv
[9] = Partition coefficient (logD); conditions: octanol/water
Pseudomonas aeruginosa [10] = assay: animal or person; assay type: functional; conditions: in Mus musculus, po, read-out: PD50
Pseudomonas aeruginosa [11] = assay: In vitro for antibacterial activity against Pseudomonas aeruginosa; assay type: functional; in short: as §1
[12] = Lethal dose was determined in OF1-strain female Swiss mice after oral administration of the drug; conditions: mouse, in vivo
Bacteroides fragilis = assay: In vitro for antibacterial activity against […].; assay type: functional; in short: as §1
Staphylococcus = assay: Compound was tested for […] against Staphylococcus aureus A 15090 after oral administration of drug in mice; assay type: functional; conditions: read-out: PD50; in short: as §2
Mus musculus = organism: Mus musculus; conditions: in vivo
in vivo = conditions: mouse, plasma, T1/2

| Compound | MIC (Staphylococcus aureus [1]) | MIC (Proteus mirabilis) | MIC (Enterococcus faecalis) | MIC (Morganella morganii) | MIC (Streptococcus pneumoniae [2]) | ED50 (Streptococcus pneumoniae [3]) | ED50 (Escherichia coli [4]) | MIC (Enterobacter cloacae) | MIC (Escherichia coli [5]) | solubility [6] | MIC (Serratia marcescens) | MIC (Klebsiella pneumoniae) | logD [9] | ED50 (Pseudomonas aeruginosa [10]) | MIC (Pseudomonas aeruginosa [11]) | MIC (Bacteroides fragilis) | other results |
| --- | --- | --- | --- | --- | --- | --- | --- | --- | --- | --- | --- | --- | --- | --- | --- | --- | --- |
| Cc1c(F)c(N2CC[C@H](N)C2)nc2c1c(=O)c(C(=O)O)cn2-c1ccc(F)cc1 | 0.004 mg/L (≈ 0.00999 µM) | 0.008 mg/L (≈ 0.02 µM) | 0.06 mg/L (≈ 0.15 µM) | 0.008 mg/L (≈ 0.02 µM) | 0.03 mg/L (≈ 0.0749 µM) | 14.4 mg/kg | 4.9 mg/kg | 0.002 mg/L (≈ 0.005 µM) | 0.002 mg/L (≈ 0.005 µM) | 0.08 mg/mL (≈ 200 µM) | 0.03 mg/L (≈ 0.0749 µM) | 0.002 mg/L (≈ 0.005 µM) | 0.91 | 2.9 mg/kg | 0.25 mg/L (≈ 0.624 µM) | – | ED50 (Staphylococcus aureus [7]): 4.2 mg/kg; LD50 [8]: 94 mg/kg; LD50 [12]: 2500 mg/kg |
| Cc1c(F)c(N2CC3CCC2CN3)nc2c1c(=O)c(C(=O)O)cn2-c1ccc(F)cc1F (stereo unspecified) | 0.008 mg/L (≈ 0.018 µM) | 0.13 mg/L (≈ 0.293 µM) | 0.25 mg/L (≈ 0.563 µM) | 0.13 mg/L (≈ 0.293 µM) | 0.06 mg/L (≈ 0.135 µM) | 9.5 mg/kg | – | 0.008 mg/L (≈ 0.018 µM) | 0.008 mg/L (≈ 0.018 µM) | 0.01 mg/mL (≈ 22.5 µM) | 0.5 mg/L (≈ 1.13 µM) | 0.008 mg/L (≈ 0.018 µM) | 0.4 | 1.4 mg/kg | 0.5 mg/L (≈ 1.13 µM) | 4 mg/L (≈ 9 µM) | ED50 (Staphylococcus aureus [7]): 5.4 mg/kg; LD50 [8]: 24 mg/kg; LD50 [12]: 2500 mg/kg |
| Cc1c(F)c(N2CC3CCC2CN3)nc2c1c(=O)c(C(=O)O)cn2C1CC1 (stereo unspecified) | 0.03 mg/L (≈ 0.0806 µM) | 0.13 mg/L (≈ 0.349 µM) | 0.13 mg/L (≈ 0.349 µM) | 0.06 mg/L (≈ 0.161 µM) | 0.13 mg/L (≈ 0.349 µM) | – | – | 0.06 mg/L (≈ 0.161 µM) | 0.008 mg/L (≈ 0.0215 µM) | – | 0.13 mg/L (≈ 0.349 µM) | 0.016 mg/L (≈ 0.043 µM) | – | – | 0.5 mg/L (≈ 1.34 µM) | 16 mg/L (≈ 43 µM) | – |
| Cc1c(F)c(N2CCNCC2)nc2c1c(=O)c(C(=O)O)cn2C(C)(C)C | 0.03 mg/L (≈ 0.0828 µM) | 0.5 mg/L (≈ 1.38 µM) | 2 mg/L (≈ 5.52 µM) | 0.25 mg/L (≈ 0.69 µM) | 1 mg/L (≈ 2.76 µM) | – | – | 0.25 mg/L (≈ 0.69 µM) | 0.06 mg/L (≈ 0.166 µM) | – | 0.25 mg/L (≈ 0.69 µM) | 0.06 mg/L (≈ 0.166 µM) | – | – | 4 mg/L (≈ 11 µM) | > 32 mg/L | – |
| O=C(O)c1cn(C2CC2)c2nc(N3CC4CC3CN4)c(F)cc2c1=O (stereo unspecified) | 0.13 mg/L (≈ 0.378 µM) | 0.06 mg/L (≈ 0.174 µM) | 1 mg/L (≈ 2.9 µM) | 0.06 mg/L (≈ 0.174 µM) | – | – | – | 0.03 mg/L (≈ 0.0871 µM) | 0.06 mg/L (≈ 0.174 µM) | 0.09 mg/mL (≈ 261 µM) | 0.25 mg/L (≈ 0.726 µM) | 0.06 mg/L (≈ 0.174 µM) | – | – | 0.25 mg/L (≈ 0.726 µM) | – | – |
| CCc1c(F)c(N2CC[C@H](N)C2)nc2c1c(=O)c(C(=O)O)cn2C1CC1 | 1 mg/L (≈ 2.77 µM) | 2 mg/L (≈ 5.55 µM) | 16 mg/L (≈ 44.4 µM) | 0.5 mg/L (≈ 1.39 µM) | 1 mg/L (≈ 2.77 µM) | – | – | 0.25 mg/L (≈ 0.694 µM) | 0.25 mg/L (≈ 0.694 µM) | 0.07 mg/mL (≈ 194 µM) | 0.5 mg/L (≈ 1.39 µM) | 0.25 mg/L (≈ 0.694 µM) | 1.37 | – | 4 mg/L (≈ 11.1 µM) | 1 mg/L (≈ 2.77 µM) | – |
| N[C@H]1CCN(c2nc3c(cc2F)c(=O)c(C(=O)O)cn3C2CC2)C1 | 0.016 mg/L (≈ 0.0481 µM) | 0.03 mg/L (≈ 0.0903 µM) | 0.25 mg/L (≈ 0.752 µM) | 0.004 mg/L (≈ 0.012 µM) | 0.25 mg/L (≈ 0.752 µM) | – | – | 0.016 mg/L (≈ 0.0481 µM) | 0.002 mg/L (≈ 0.00602 µM) | – | 0.016 mg/L (≈ 0.0481 µM) | 0.004 mg/L (≈ 0.012 µM) | – | – | 0.25 mg/L (≈ 0.752 µM) | 2 mg/L (≈ 6.02 µM) | – |
| O=C(O)c1cn(-c2ccc(F)cc2F)c2nc(N3CCNCC3)c(F)cc2c1=O | 0.03 mg/L (≈ 0.0742 µM) | 0.06 mg/L (≈ 0.148 µM) | 1 mg/L (≈ 2.47 µM) | 0.13 mg/L (≈ 0.322 µM) | 0.5 mg/L (≈ 1.24 µM) | – | – | 0.03 mg/L (≈ 0.0742 µM) | 0.016 mg/L (≈ 0.0396 µM) | – | 0.13 mg/L (≈ 0.322 µM) | 0.03 mg/L (≈ 0.0742 µM) | – | – | 0.5 mg/L (≈ 1.24 µM) | 2 mg/L (≈ 4.95 µM) | – |
| O=C(O)c1cn(C2CC2)c2nc(N3CCNCC3)c(F)cc2c1=O | 0.25 mg/L (≈ 0.752 µM) | 0.25 mg/L (≈ 0.752 µM) | 8 mg/L (≈ 24.1 µM) | 0.06 mg/L (≈ 0.181 µM) | – | – | 0.4 mg/kg | 0.06 mg/L (≈ 0.181 µM) | 0.03 mg/L (≈ 0.0903 µM) | – | 0.25 mg/L (≈ 0.752 µM) | 0.06 mg/L (≈ 0.181 µM) | – | 3.6 mg/kg | 0.5 mg/L (≈ 1.5 µM) | – | ED50 (Staphylococcus): 7 mg/kg |
| O=C(O)c1cn(C2CC2)c2cc(N3CCNCC3)c(F)cc2c1=O [CIPROFLOXACIN] | 0.13 mg/L (≈ 0.392 µM) | – | 0.5 mg/L (≈ 1.51 µM) | – | 0.25 mg/L (≈ 0.754 µM) | > 50 mg/kg | 1.2 mg/kg | – | – | – | 0.03 mg/L (≈ 0.0905 µM) | 0.06 mg/L (≈ 0.181 µM) | – | 2.6 mg/kg | – | 4 mg/L (≈ 12.1 µM) | ED50 (Staphylococcus): 8 mg/kg |
| NC1CCN(c2nc3c(cc2F)c(=O)c(C(=O)O)cn3-c2ccc(F)cc2F)C1 (stereo unspecified) [TOSUFLOXACIN] | 0.016 mg/L (≈ 0.0396 µM) | 0.03 mg/L (≈ 0.0742 µM) | 0.25 mg/L (≈ 0.618 µM) | 0.06 mg/L (≈ 0.148 µM) | 0.06 mg/L (≈ 0.148 µM) | 11.4 mg/kg | 1.8 mg/kg | 0.03 mg/L (≈ 0.0742 µM) | 0.004 mg/L (≈ 0.00989 µM) | 0.02 mg/mL (≈ 49.5 µM) | 0.13 mg/L (≈ 0.322 µM) | 0.016 mg/L (≈ 0.0396 µM) | 0.1 | 2.9 mg/kg | 0.25 mg/L (≈ 0.618 µM) | 1 mg/L (≈ 2.47 µM) | T1/2 (Mus musculus): 1.38 h; ED50 (Staphylococcus): 2.1 mg/kg; half-life (in vivo): 2.4 h; LD50 [8]: 81 mg/kg; LD50 [12]: 2500 mg/kg |

Reference: ChEMBL document CHEMBL1126152, “Fluoronaphthyridines as antibacterial agents. 4. Synthesis and structure-activity relationships of 5-substituted-6-fluoro-7-(cycloalkylamino)-1,4-dihydro-4-oxo-1,8- naphthyridine-3-carboxylic acids” (J Med Chem, 1992)
